Measured values as given in ChEMBL document CHEMBL1142648, “Enhancement in antimicrobial activity of 2-(phenyl)-3-(2-butyl-4-chloro-1H-imidazolyl)-5-butylate isoxazolidine” (2005).
Converted amounts (≈) assume the structure as drawn.

Columns and labels:
Type in all cases: functional
[1] = tested on: Staphylococcus aureus; assay: Minimum inhibitory concentration against Staphylococcus aureus
In short: (§1)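 Broth tube dilution in brain heart infusion broth, 5 mL final volume. Compounds were dissolved in DMSO, diluted 1:9 with water, then serially diluted in medium. Cells were added at a final 2 × 10^3 CFU/mL and incubated at 37 °C for 24 h. Turbidity was read at 640 nm. MIC is the lowest concentration with no growth, confirmed by spreading 10 µL of clear tubes on BHI agar.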

[2] = tested on: Escherichia coli; assay: Minimum inhibitory concentration against Escherichia coli; in short: as §1
[3] = tested on: Bacillus subtilis; assay: Minimum inhibitory concentration against Bacillus subtilis; in short: as §1
[4] = tested on: Aspergillus niger; assay: Minimum inhibitory concentration against Aspergillus niger
In short: (§2)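 Fungal MIC by tube dilution in potato dextrose broth, 5 mL final volume. Compounds were taken up in DMSO, diluted 1:9 with water, then serially diluted in medium. Spore suspension was added at a final 2 × 10^3 CFU/mL and incubated at 28 °C for 48 h. Absorbance was read at 640 nm. MIC is the lowest no-growth concentration, checked by subculturing 10 µL onto potato dextrose agar and examining under a microscope.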

[5] = tested on: Fusarium verticillioides; assay: Minimum inhibitory concentration against Fusarium moniliforme; in short: as §2
[6] = tested on: Cephalosporium; assay: Minimum inhibitory concentration against Cephalosporium acremonium; in short: as §2
[7] = Staphylococcus aureus, read-out: MIC
[8] = Escherichia coli, read-out: MIC
[9] = Bacillus subtilis, read-out: MIC

Compound: CN[C@@H]1[C@H](O[C@H]2[C@H](O[C@H]3[C@H](O)[C@@H](O)[C@H](N=C(N)N)[C@@H](O)[C@@H]3N=C(N)N)O[C@@H](C)[C@]2(O)C=O)O[C@@H](CO)[C@H](O)[C@H]1O [STREPTOMYCIN]
- MIC [1, 7]: 3 µg/mL (≈ 5.16 µM)
- MIC [2, 8]: 6 µg/mL (≈ 10.3 µM)
- MIC [3, 9]: 3 µg/mL (≈ 5.16 µM)

Compound: NYSTATIN
- MIC [4]: 12 µg/mL
- MIC [5]: 14 µg/mL
- MIC ([6]; Hapsidospora chrysogena): 11 µg/mL

Compound: CCCCOC(=O)[C@H]1C[C@@H](c2[nH]c(CCCC)nc2Cl)N(c2ccccc2)O1 (stereo in doubt; B)
- MIC [1]: 8 µg/mL (≈ 19.7 µM)
- MIC [2]: 11 µg/mL (≈ 27.1 µM)
- MIC [4]: 36 µg/mL (≈ 88.7 µM)
- MIC [3]: 7 µg/mL (≈ 17.2 µM)
- MIC [5]: 28 µg/mL (≈ 69 µM)
- MIC [6]: 33 µg/mL (≈ 81.3 µM)

Compound: CCCCOC(=O)[C@H]1C[C@@H](c2[nH]c(CCCC)nc2Cl)N(c2ccccc2)O1 (stereo in doubt; A)
- MIC [1, 7]: 7 µg/mL (≈ 17.2 µM)
- MIC [2, 8]: 10 µg/mL (≈ 24.6 µM)
- MIC [4]: 14 µg/mL (≈ 34.5 µM)
- MIC [3, 9]: 7 µg/mL (≈ 17.2 µM)
- MIC [5]: 13 µg/mL (≈ 32 µM)
- MIC [6]: 11 µg/mL (≈ 27.1 µM)
